Experimental data published in ChEMBL document CHEMBL4229410, “Facile construction of fused benzimidazole-isoquinolinones that induce cell-cycle arrest and apoptosis in colorectal cancer cells” (Bioorg Med Chem, 2018).
Active and inactive are the calls of the source. No cut-off for these calls is given here.

Legend:
SW-620 [1] = experiment: Inhibition of colony formation in human SW620 cells assessed as reduction in colony size at 25 to 75 uM treated for 48 hrs followed by compound washout and measured after 14 hrs by crystal violet staining based assay; format: functional, cell-based
HT-29 [2] = experiment: Inhibition of colony formation in human HT-29 cells assessed as reduction in number of colonies at 25 to 75 uM treated for 48 hrs followed by compound washout and measured after 14 hrs by crystal violet staining based assay; format: functional, cell-based
HT-29 [3] = experiment: Cell cycle arrest in human HT-29 cells assessed as accumulation at G1-phase at 75 uM after 48 hrs by propidium iodide staining based flow cytometry (reference value: 41.86%); format: functional
HT-29 [4] = experiment: Cell cycle arrest in human HT-29 cells assessed as accumulation at S-phase at 75 uM after 48 hrs by propidium iodide staining based flow cytometry (reference value: 37.82%); format: functional
SW-620 [5] = experiment: Upregulation of p53 expression in human SW620 cells after 48 hrs by Western blot analysis; format: functional, cell-based
SW-620 [6] = experiment: Induction of apoptosis in human SW620 cells assessed as late apoptotic cells at 75 uM after 48 hrs by Annexin-V-FITC/propidium iodide staining based flow cytometry (reference value: 1.2%); format: functional
SW-620 [7] = experiment: Induction of apoptosis in human SW620 cells assessed as reduction in MCL1 expression after 48 hrs by Western blot analysis; format: functional, cell-based
HT-29 [8] = experiment: Effect on total mTOR expression in human HT-29 cells up to 75 uM after 48 hrs by Western blot analysis; format: ADME, cell-based; details: ht-29, 48 h
In short: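 HT29 or SW620 cells were treated at 0, 25, 50 and 75 μM for 48 h and lysed in RIPA with protease and phosphatase inhibitors. Protein was quantified by BCA. 50 μg lysate was run on 8–15% SDS-PAGE and transferred to PVDF. Blocking was 5% BSA/TBST for 2 h; primary antibodies were applied overnight at 4 °C, then HRP secondary 1 h at room temperature.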

[9] = biological target: Activin receptor type-1B (Homo sapiens) (UniProt P36896); experiment: Inhibition of human ACVR1B (S187 to I505 residues) expressed in bacterial expression system assessed as residual activity at 5 uM by KINOMEscan assay relative to control
[10] = biological target: Bone morphogenetic protein receptor type-2 (Homo sapiens) (UniProt Q13873); experiment: Inhibition of human BMPR2 (R179 to Q526 residues) expressed in mammalian expression system assessed as residual activity at 5 uM by KINOMEscan assay relative to control
[11] = test system: Epidermal growth factor receptor (Homo sapiens), P00533 [L858R]; experiment: Inhibition of partial length human EGFR (R669 to V1011 residues) L858R mutant expressed in bacterial expression system assessed as residual activity at 5 uM by KINOMEscan assay relative to control
[12] = biological target: Mitogen-activated protein kinase 11 (Homo sapiens, UniProt Q15759); experiment: Inhibition of full length human p38beta (M1 to Q364 residues) expressed in bacterial expression system assessed as residual activity at 5 uM by KINOMEscan assay relative to control
[13] = biological target: Serine/threonine-protein kinase PAK 1 (Homo sapiens, UniProt Q13153); experiment: Inhibition of human PAK1 (S149 to H545 residues) expressed in bacterial expression system assessed as residual activity at 5 uM by KINOMEscan assay relative to control
[14] = biological target: Platelet-derived growth factor receptor alpha (Homo sapiens, UniProt P16234); experiment: Inhibition of human PDGFRA (V575 to D1002 residues) expressed in mammalian expression system assessed as residual activity at 5 uM by KINOMEscan assay relative to control
[15] = biological target: Phosphatidylinositol 4,5-bisphosphate 3-kinase catalytic subunit gamma isoform (Homo sapiens, UniProt P48736); experiment: Inhibition of human PIK3CG (S144 to A1102 residues) expressed in mammalian expression system assessed as residual activity at 5 uM by KINOMEscan assay relative to control
[16] = biological target: Serine/threonine-protein kinase pim-1 (Homo sapiens, UniProt P11309); experiment: Inhibition of human PIM1 (A15 to K313 residues) expressed in bacterial expression system assessed as residual activity at 5 uM by KINOMEscan assay relative to control
[17] = biological target: Serine/threonine-protein kinase pim-2 (Homo sapiens, UniProt Q9P1W9); experiment: Inhibition of human PIM2 (M1 to E291 residues) expressed in bacterial expression system assessed as residual activity at 5 uM by KINOMEscan assay relative to control
[18] = biological target: RAF proto-oncogene serine/threonine-protein kinase (Homo sapiens, UniProt P04049); experiment: Inhibition of human RAF1 (I330 to T640 residues) expressed in bacterial expression system assessed as residual activity at 5 uM by KINOMEscan assay relative to control
[19] = biological target: Proto-oncogene tyrosine-protein kinase Src (Homo sapiens, UniProt P12931); experiment: Inhibition of human SRC (L240 to L536 residues) expressed in bacterial expression system assessed as residual activity at 5 uM by KINOMEscan assay relative to control
[20] = biological target: TGF-beta receptor type-1 (Homo sapiens) (UniProt P36897); experiment: Inhibition of human TGFBR1 (D179 to M503 residues) expressed in bacterial expression system assessed as residual activity at 5 uM by KINOMEscan assay relative to control
[21] = biological target: T1, Vascular endothelial growth factor receptor 2 (Homo sapiens, UniProt P35968); experiment: Inhibition of human VEGFR2 (R787 to P1253 residues) expressed in mammalian expression system assessed as residual activity at 5 uM by KINOMEscan assay relative to control
[22] = biological target: Casein kinase I isoform delta (Homo sapiens, UniProt P48730); experiment: Binding affinity to full length human CSNK1D (M1 to K409 residues) expressed in bacterial expression system by KINOMEscan assay
[23] = biological target: Dual specificity tyrosine-phosphorylation-regulated kinase 1B (Homo sapiens, UniProt Q9Y463); experiment: Binding affinity to full length human DYRK1B (M1 to S629 residues) expressed in bacterial expression system by KINOMEscan assay
[24] = biological target: Mitogen-activated protein kinase 8 (Homo sapiens, UniProt P45983); experiment: Binding affinity to full length human JNK1 (M1 to Q384 residues) expressed in mammalian expression system by KINOMEscan assay
[25] = biological target: Dual specificity mitogen-activated protein kinase kinase 1 (Homo sapiens, UniProt Q02750); experiment: Binding affinity to full length human MEK1 (M1 to V393 residues) expressed in mammalian expression system by KINOMEscan assay
[26] = biological target: MAP kinase-interacting serine/threonine-protein kinase 2 (Homo sapiens, UniProt Q9HBH9); experiment: Binding affinity to human MKNK2 (G63 to S388 residues) expressed in mammalian expression system by KINOMEscan assay
[27] = biological target: Ribosomal protein S6 kinase alpha-3 (Homo sapiens, UniProt P51812); experiment: Binding affinity to human N-terminal RSK2 kinase domain 1 (M1 to D394 residues) expressed in mammalian expression system by KINOMEscan assay
[28] = biological target: T1, Vascular endothelial growth factor receptor 2; experiment: Binding affinity to human VEGFR2 (R787 to P1253 residues) expressed in mammalian expression system by KINOMEscan assay

In the case of `CC(C)CN(C(=O)c1cccnc1)c1c2ccccc2c(=O)n2c1[nH]c1ccccc12`, the inhibition (SW-620 [1]) is reported as “Active”, the inhibition (HT-29 [2]) is reported as “Active” and the Activity (HT-29 [3]) is reported as 43.36%. For the same compound, the Activity (HT-29 [4]) was 33.33%, the Activity (SW-620 [5]) was “Dose-dependent effect” and the Activity (SW-620 [6]) was 19.6%. For the same compound, the Activity (SW-620 [7]) was “Dose-dependent effect”, the Activity (HT-29 [8]) was “Non-Toxic” and the Activity [9] was 92%. It also gave an Activity [10] of 100%, an Activity [11] of 92% and an Activity [12] of 100%. For the same compound, the Activity [13] was 100%, the Activity [14] was 100% and the Activity [15] was 100%. The Activity [16] was 83%, the Activity [17] was 100% and the Activity [18] was 89%. The Activity [19] was 100%, the Activity [20] was 100% and the Activity [21] was 98%. It also gave a Kd [22] of no less than 5 µM, a Kd [23] of no less than 5 µM and a Kd [24] of no less than 5 µM. It also gave a Kd [25] of no less than 5 µM, a Kd [26] of no less than 5 µM and a Kd [27] of no less than 5 µM. For the same compound, the Kd [28] was no less than 5 µM.
